For one data set, the system named is MT-2 human T-cells. The data set can be described thus: Cytotoxicity: inhibition of MT-2 cell growth, MTT. The class given is cell-based. Conditions: MT-2 cells. A digest of the protocol:
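Run alongside the HIV-1 IIIB protection assay in MT-2 human T-cells, with the MTT colorimetric method as read-out. CC50 is the concentration that inhibits MT-2 cell growth by 50%, obtained at the same time as the EC50 for protection of infected cells.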

In a further data set the test system is IIIB strain of HIV-1. The class given is cell-based. Conditions: HIV-1 IIIB, MT-2 cells.

Turning to `COc1nc(Nc2ccc(C#N)c(OCC=C(C)C)c2)nc(OCCOc2nc(Nc3ccc(C#N)c(OCC=C(C)C)c3)nc(OC)n2)n1` [Compound 6a], the “cytotoxicity” value in the data set with MT-2 human T-cells is 20 to 40 µM.
Take `COc1nc(Nc2ccc(C#N)c(OCC=C(C)C)c2)nc(OCCCOc2nc(Nc3ccc(C#N)c(OCC=C(C)C)c3)nc(OC)n2)n1` [Compound 6b]: the “cytotoxicity” value in the data set with MT-2 human T-cells lay in the range of 20 to 40 µM.
Regarding `COc1nc(NCCNc2nc(Nc3ccc(C#N)c(OCC=C(C)C)c3)nc(OC)n2)nc(Nc2ccc(C#N)c(OCC=C(C)C)c2)n1` [Compound 6e], the “anti-viral activity below CC50 level” value with IIIB strain of HIV-1 was “did not show anti-viral activity below their CC50 levels”.
On the same count and under the same terms, the value for `COc1nc(NCCCNc2nc(Nc3ccc(C#N)c(OCC=C(C)C)c3)nc(OC)n2)nc(Nc2ccc(C#N)c(OCC=C(C)C)c2)n1` [Compound 6f] was “did not show anti-viral activity below their CC50 levels”.

The record behind these values is paper PMC3278212 (Bioorganic & medicinal chemistry letters, 2012).
